In general, inhibition refers to the relative decrease from the control value, in per cent. A word on the inhibition in vivo: it is the relative decrease from the control value, in per cent.

Data set [1] deals with RAW264.7. Briefly: Inhibition of LPS-stimulated NO production in mouse RAW264.7 cells at 10 uM pre-incubated for 24 hrs before LPS-stimulation and measured after 24 hrs post LPS challenge by Griess assay. The data set is classed as functional. The conditions noted are these: time 48 hrs. Put shortly:
(§1)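 RAW 264.7 cells (1 million) in 24-well plates, 24 h settle, compound 24 h, then LPS 100 ng/ml for 24 h. Medium nitrite measured with Griess reagent (1% sulfanilamide, 0.1% naphthylethylenediamine in 2.5% phosphoric acid), 10 min room temperature, absorbance 570 nm, quantified against sodium nitrite standard curve; mean ± SD, n = 3.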

Data set [2] concerns Rattus norvegicus. Briefly: Antiinflammatory activity in Wistar rat assessed as inhibition of FCA-induced paw inflammation at 1 mg/kg/day, po […] measured 2 hrs after FCA challenge relative to control. The data set is classed as functional. The procedure, abridged: (§2)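 Male Wistar rats (200–225 g) randomized by paw volume, n = 6. Test agent i.p. daily for 5 days or reference oral on day 5; 1 h after dosing on day 5, 100 μg M. tuberculosis in 50 μl IFA injected sub-plantar into both hind paws. Paw volume plethysmometry at 2, 6, 24 h; % inhibition versus vehicle disease control.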

In data set [3] the test system is Rattus norvegicus. Briefly: Antiinflammatory activity in Wistar rat assessed as inhibition of FCA-induced paw inflammation at 1 mg/kg/day, po […] measured 6 hrs after FCA challenge relative to control. The data set is classed as functional. The procedure, abridged: as §2
Data set [4] deals with Rattus norvegicus. Briefly: Antiinflammatory activity in Wistar rat assessed as inhibition of FCA-induced paw inflammation at 1 mg/kg/day, […] measured 24 hrs after FCA challenge relative to control. It counts as functional. Conditions: route po. Put shortly: as §2
Data set [5] has as its system Mus musculus. Briefly: Anti-rheumatic activity in DBA1 mouse semi-therapeutic collagen induced arthritis model assessed as inhibition of clinical arthritic scores at 0.1 mg/kg/day, po QD dosed during day 21 to day 36 post immunization by hematoxylin and eosin staining based analysis. It counts as functional. The conditions noted are these: DBA1, 384 h, time 16 day. Put shortly:
(§3)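 Collagen-induced arthritis in female DBA1 mice: collagen II/CFA intradermal at tail base day 0, collagen/IFA boost day 21, LPS 50 μg i.p. day 28; once-daily dosing day 21 to 36, six per group. Arthritic clinical scores followed daily from day 28 to 37; mean ± SEM versus vehicle-treated disease control.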

Data set [6] has as its system Mus musculus. Briefly: Anti-rheumatic activity in DBA1 mouse semi-therapeutic collagen induced arthritis model assessed as inhibition of IL6 level in paw tissues at 0.1 mg/kg/day, po QD dosed during day 21 to day 36 post immunization by ELISA analysis. It counts as functional. Conditions: 384 h, time 16 day. Put shortly: (§4)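 Female DBA1 mice (6–8 weeks) immunized intradermally at tail base on day 0 with bovine type II collagen in CFA, boosted day 21 with collagen in IFA, LPS 50 μg i.p. day 28; dosed day 21–36 (n = 6/group). Day 37 left paws frozen, pulverized in liquid nitrogen, homogenized in T-PER, spun 500 g 10 min 4 °C; supernatant IL-6 by ELISA, normalized per mg protein.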
In general terms: In an ELISA, binding on a coated surface is turned into a signal by an enzyme label.

Data set [7] concerns Mus musculus. Briefly: Anti-rheumatic activity in DBA1 mouse semi-therapeutic collagen induced arthritis model assessed as inhibition of histopathological changes (cartilage erosion, synovial hyperplasia and inflammation) at 0.1 mg/kg/day, po QD dosed during day 21 to day 36 post immunization by hematoxylin and eosin staining based analysis. The data set is classed as functional. Conditions: DBA1, 384 h, time 16 day. The procedure, abridged:
(§5)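 Histopathology in collagen II/CFA-immunized DBA1 mice (day 21 boost, day 28 LPS i.p.), treated day 21–36, n = 6. Right fore and hind paws taken at sacrifice on day 37, paraffin-embedded, sectioned, H&E-stained and scored for cartilage erosion, synovial hyperplasia, pannus and cell infiltration.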

Data set [8] concerns Mus musculus. Briefly: Anti-rheumatic activity in DBA1 mouse semi-therapeutic collagen induced arthritis model assessed as mild cartilaginous change like proteoglycan loss at 0.1 mg/kg/day, po QD dosed during day 21 to day 36 post immunization by Safranin O staining analysis. It counts as functional, organism-based. Conditions: time 16.0 day. The procedure, abridged:
(§6)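 Right fore and hind paws from collagen-induced arthritic DBA1 mice (treated day 21–36, sacrificed day 37) paraffin-sectioned and stained with Safranin O to detect proteoglycan/glycosaminoglycan loss in articular cartilage.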

The nature of data set [9]: Toxicity in DBA1 mouse semi-therapeutic collagen induced arthritis model assessed as spleen weight at 0.1 mg/kg/day, po QD dosed during day 21 to day 36 post immunization (reference value: 226.4 +/- 11.03 mg). Conditions: in vivo, 384 h, time 16 day. The data set is classed as organism-based.
Data set [10] can be described thus: Toxicity in DBA1 mouse semi-therapeutic collagen induced arthritis model assessed as thymus weight at 0.1 mg/kg/day, po QD dosed during day 21 to day 36 post immunization (reference value: 12.20 +/- 1.5 mg). It counts as organism-based. The conditions noted are these: in vivo, 384 h, time 16 day.
Data set [11] is described as follows: Toxicity in DBA1 mouse semi-therapeutic collagen induced arthritis model assessed as change in body weight at 0.1 mg/kg/day, po QD dosed during day 21 to day 36 post immunization (reference value: -25.03 +/- 5.22%). It counts as organism-based. Conditions: in vivo, 384 h, time 16 day.
For data set [12], the system named is THP-1. Briefly: Inhibition of LPS-stimulated TNFalpha production in PMA-activated human THP-1 cells pre-incubated for 24 hrs before LPS-stimulation and measured after 4 hrs post LPS challenge by ELISA. Conditions: time 28.0 hrs. It counts as functional, cell-based. The procedure, abridged:
(§7)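 THP-1 cells, 10,000/well, differentiated with 32 nM PMA for 24 h, medium replaced and rested 24 h, then compound 24 h before LPS: 10 ng/ml for 4 h (TNF-α) or 100 ng/ml for 8 h (IL-6). Conditioned medium assayed by human ELISA at 450 nm; mean ± SD, n = 3; IC50 from dose–response.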

Data set [13] relates to THP-1. Briefly: Inhibition of LPS-stimulated IL6 production in PMA-activated human THP-1 cells pre-incubated for 24 hrs before LPS-stimulation and measured after 8 hrs post LPS challenge by ELISA. The data set is classed as functional, cell-based. The conditions noted are these: time 32.0 hrs. Put shortly:
as §7

The subject of data set [14] is THP-1. Briefly: Cytotoxicity in human THP-1 cells at 100 to 100000 nM incubated for 24 hrs by SRB assay. It counts as toxicity, cell-based. Conditions: thp-1, 24 h, 100 µM, dose 100-100000 nM. Put shortly:
(§8)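 RAW 264.7 (DMEM) or THP-1 (RPMI-1640) cells, 10% FBS, seeded 10,000/well and exposed 24 h to compound in DMSO over 100–100000 nM. SRB staining, absorbance 530 nm; % survival relative to untreated cells, mean ± SD, n = 3.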
(In general: In SRB staining, fixed cells bind dye roughly in proportion to their protein.)

In data set [15] the test system is RAW264.7. Briefly: Cytotoxicity in mouse RAW264.7 cells at 100 to 100000 nM incubated for 24 hrs by SRB assay. It counts as toxicity, cell-based. The conditions noted are these: raw264.7, 24 h, 100 µM, dose 100-100000 nM. Put shortly:
as §8

For data set [16], the system named is RAW264.7. Briefly: Inhibition of LPS-stimulated NO production in mouse RAW264.7 cells pre-incubated for 24 hrs before LPS-stimulation and measured after 24 hrs post LPS challenge by Griess assay. It counts as functional, cell-based. The conditions noted are these: time 48.0 hrs. Put shortly: as §1
For orientation: Griess reagent forms a coloured azo dye with nitrite.

In data set [17] the test system is Rattus norvegicus. Briefly: Antiinflammatory activity in Wistar rat assessed as inhibition of FCA-induced paw inflammation at 30 mg/kg/day, ip for 5 days measured 2 hrs after FCA challenge relative to control. The data set is classed as functional. The conditions noted are these: 120 h, time 5 day. Put shortly:
as §2

In data set [18] the test system is Rattus norvegicus. Briefly: Antiinflammatory activity in Wistar rat assessed as inhibition of FCA-induced paw inflammation at 30 mg/kg/day, ip for 5 days and measured 6 hrs after FCA challenge relative to control. It counts as functional. The conditions noted are these: 120 h, time 5 day. Put shortly: as §2
Data set [19] relates to Rattus norvegicus. Briefly: Antiinflammatory activity in Wistar rat assessed as inhibition of FCA-induced paw inflammation at 30 mg/kg/day, ip for 5 days and measured 24 hrs after FCA challenge relative to control. The conditions noted are these: 120 h, time 5 day. It counts as functional. Put shortly: as §2
Data set [20] relates to Mus musculus. Briefly: Anti-rheumatic activity in DBA1 mouse semi-therapeutic collagen induced arthritis model assessed as inhibition of clinical arthritic scores at 30 mg/kg/day, ip QD dosed during day 21 to day 36 post immunization by hematoxylin and eosin staining based analysis. It counts as functional. The conditions noted are these: DBA1, 384 h, time 16 day. The procedure, abridged: as §3

Data set [21] concerns Mus musculus. Briefly: Anti-rheumatic activity in DBA1 mouse semi-therapeutic collagen induced arthritis model assessed as inhibition of IL6 level in paw tissues at 30 mg/kg/day, ip QD dosed during day 21 to day 36 post immunization by ELISA analysis. It counts as functional. Conditions: 384 h, time 16 day. The procedure, abridged:
as §4

Data set [22] relates to Mus musculus. Briefly: Anti-rheumatic activity in DBA1 mouse semi-therapeutic collagen induced arthritis model assessed as inhibition of histopathological changes (cartilage erosion, synovial hyperplasia and inflammation) at 30 mg/kg/day, ip QD dosed during day 21 to day 36 post immunization by hematoxylin and eosin staining based analysis. The conditions noted are these: DBA1, 384 h, time 16 day. The data set is classed as functional. Put shortly: as §5

In data set [23] the test system is Mus musculus. Briefly: Anti-rheumatic activity in DBA1 mouse semi-therapeutic collagen induced arthritis model assessed as mild cartilaginous change like proteoglycan loss at 30 mg/kg/day, ip QD dosed during day 21 to day 36 post immunization by Safranin O staining analysis. It counts as functional, organism-based. The conditions noted are these: time 16.0 day. Put shortly:
as §6

A short description of data set [24]: Toxicity in DBA1 mouse semi-therapeutic collagen induced arthritis model assessed as spleen weight at 30 mg/kg/day, ip QD dosed during day 21 to day 36 post immunization (reference value: 226.4 +/- 11.03 mg). The conditions noted are these: in vivo, 384 h, time 16 day. The data set is classed as organism-based.
The nature of data set [25]: Toxicity in DBA1 mouse semi-therapeutic collagen induced arthritis model assessed as thymus weight at 30 mg/kg/day, ip QD dosed during day 21 to day 36 post immunization (reference value: 12.20 +/- 1.5 mg). It counts as organism-based. Conditions: in vivo, 384 h, time 16 day.
The nature of data set [26]: Toxicity in DBA1 mouse semi-therapeutic collagen induced arthritis model assessed as change in body weight at 30 mg/kg/day, ip QD dosed during day 21 to day 36 post immunization (reference value: -25.03 +/- 5.22%). The data set is classed as organism-based. Conditions: in vivo, 384 h, time 16 day.

Activity calls are given as the source filed them. The calls are words filed in the database; no cut-off is given here.

In the case of `C[C@@H]1C[C@H]2[C@@H]3CCC4=CC(=O)C=C[C@]4(C)[C@@]3(F)[C@@H](O)C[C@]2(C)[C@@]1(O)C(=O)CO` [DEXAMETHASONE], in the data set with RAW264.7 [1], 10 µM produced 36% inhibition. Moreover, the values for the inhibition in vivo at 1 mg/kg/day in the data set with Rattus norvegicus [2], in the data set with Rattus norvegicus [3] and with Rattus norvegicus [4] were 65.4%, 90.5% and 49.5%, respectively. Also, the inhibition in vivo at 0.1 mg/kg/day in the data set on Mus musculus [5] stood at 92%; in the data set with Mus musculus [6], 66%; with Mus musculus [7] it was 100%. In addition, the result in the data set with Mus musculus [8] was Active. Further, the results for the Activity in [9], in data set [10] and in data set [11] were 52.5 mg, 6.5 mg and -13.9%, respectively.

Take `CN1CCc2c(c3ccccc3n2Cc2ccc(C(=O)NO)cc2)C1` [TUBASTATIN A]: the inhibition entry in the data set on THP-1 [12], in the data set on THP-1 [13] and in the data set with RAW264.7 [16] was “Dose-Dependent Effect” each time. Besides, the Activity result in the data set on THP-1 [14] is recorded as “Non-Toxic”; in the data set with RAW264.7 [15] it was “Non-Toxic”; in [24] it was 182 mg; in data set [25], 17.5 mg; in data set [26], -1.07%. The compound also yielded an inhibition at 10 µM in the data set with RAW264.7 [1] of 66%. Moreover, the inhibition in vivo at 30 mg/kg/day in the data set with Rattus norvegicus [17] turned out to be 71.9%; with Rattus norvegicus [18], 40.3%; with Rattus norvegicus [19], 38.6%; in the data set on Mus musculus [20], 73%; with Mus musculus [21] it was 59%; in the data set with Mus musculus [22], 71%. Besides, in the data set on Mus musculus [23], the outcome was Active.
